Molecules are shown by their SMILES. Calls of active or inactive are those of the source. No cut-off for these calls is given here.

Assay [1] relates to Splenocyte. Kind of assay: Immunomodulatory activity in C57BL/6 mouse splenocytes bearing TLR7 receptor assessed as IL6 release at 100 ug/ml after 24 hrs by ELISA. The format is functional, cell-based. In short, it runs like this: (§1)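 C57BL/6 splenocytes in RPMI 1640 with 10% FBS, penicillin/streptomycin, 2 mM L-glutamine, plated at 5 × 10^6 cells/mL; compounds in PBS added, 37 °C for 24 h. Supernatant IL-12 and IL-6 by ELISA; representative of three independent experiments.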
(ELISA stands for enzyme-linked immunosorbent assay.)

Assay [2] concerns the target T1, Toll-like receptor 8 (Homo sapiens) (UniProt Q9NR97).
T1 sequence (whole entry): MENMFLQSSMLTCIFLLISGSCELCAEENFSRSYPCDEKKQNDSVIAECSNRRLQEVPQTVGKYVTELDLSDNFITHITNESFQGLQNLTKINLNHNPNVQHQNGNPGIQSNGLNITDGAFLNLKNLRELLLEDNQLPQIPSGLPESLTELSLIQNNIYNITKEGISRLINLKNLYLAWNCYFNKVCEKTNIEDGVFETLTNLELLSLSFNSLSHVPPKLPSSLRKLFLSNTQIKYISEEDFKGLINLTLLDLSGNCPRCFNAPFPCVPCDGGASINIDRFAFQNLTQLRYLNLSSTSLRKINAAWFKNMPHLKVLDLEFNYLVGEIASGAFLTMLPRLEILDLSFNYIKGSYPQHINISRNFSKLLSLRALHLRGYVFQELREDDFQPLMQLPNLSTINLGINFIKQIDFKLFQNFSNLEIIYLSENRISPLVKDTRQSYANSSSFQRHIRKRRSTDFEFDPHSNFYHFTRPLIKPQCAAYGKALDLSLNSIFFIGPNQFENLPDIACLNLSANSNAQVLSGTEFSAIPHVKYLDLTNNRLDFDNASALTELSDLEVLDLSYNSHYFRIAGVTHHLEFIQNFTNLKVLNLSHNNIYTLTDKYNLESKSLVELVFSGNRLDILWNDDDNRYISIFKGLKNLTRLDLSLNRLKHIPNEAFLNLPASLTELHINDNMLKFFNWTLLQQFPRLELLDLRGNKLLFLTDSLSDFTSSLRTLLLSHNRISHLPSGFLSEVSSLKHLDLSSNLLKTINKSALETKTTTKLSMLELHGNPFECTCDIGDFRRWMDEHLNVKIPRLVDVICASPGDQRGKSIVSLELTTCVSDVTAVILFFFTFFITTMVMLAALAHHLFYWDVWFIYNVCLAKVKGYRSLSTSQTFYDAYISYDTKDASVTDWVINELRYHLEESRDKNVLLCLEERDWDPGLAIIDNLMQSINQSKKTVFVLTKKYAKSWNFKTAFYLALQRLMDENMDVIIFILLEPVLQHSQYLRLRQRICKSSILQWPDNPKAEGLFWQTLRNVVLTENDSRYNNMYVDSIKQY
Kind of assay: Activation of human TLR8 expressed in HEK293XL assessed as fold induction of NF-kappaB activity at 50 ug/ml after 18 hrs by reporter gene assay relative to control. The method, boiled down: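 HEK293 cells stably expressing human TLR7 or TLR8, transiently transfected with SEAP reporter plasmid; medium replaced, SIMRA compounds added, 18 h incubation. Supernatant SEAP measured by QuantiBlue; expressed as fold increase in NF-κB activity over PBS control. Tabulated data at 50 μg/mL, representative of three independent experiments.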

The test system of assay [3] is PBMC. Kind of assay: Immunomodulatory activity in human PBMC assessed as induction of IL12 at 100 ug/ml after 24 hrs. The format is functional, cell-based. In short, it runs like this:
(§2)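 Human PBMCs plated at 5 × 10^6 cells/mL; compounds dissolved in PBS added at various concentrations, 37 °C for 24 h. Supernatant cytokines/chemokines quantified with human Luminex multiplex kit.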

The subject of assay [4] is PBMC. Kind of assay: Immunomodulatory activity in human PBMC assessed as induction of IFN-alpha at 100 ug/ml after 24 hrs.
Assay [5] concerns the target T2, Toll-like receptor 9 (Mus musculus) (UniProt Q9EQU3).
T2 sequence (whole entry): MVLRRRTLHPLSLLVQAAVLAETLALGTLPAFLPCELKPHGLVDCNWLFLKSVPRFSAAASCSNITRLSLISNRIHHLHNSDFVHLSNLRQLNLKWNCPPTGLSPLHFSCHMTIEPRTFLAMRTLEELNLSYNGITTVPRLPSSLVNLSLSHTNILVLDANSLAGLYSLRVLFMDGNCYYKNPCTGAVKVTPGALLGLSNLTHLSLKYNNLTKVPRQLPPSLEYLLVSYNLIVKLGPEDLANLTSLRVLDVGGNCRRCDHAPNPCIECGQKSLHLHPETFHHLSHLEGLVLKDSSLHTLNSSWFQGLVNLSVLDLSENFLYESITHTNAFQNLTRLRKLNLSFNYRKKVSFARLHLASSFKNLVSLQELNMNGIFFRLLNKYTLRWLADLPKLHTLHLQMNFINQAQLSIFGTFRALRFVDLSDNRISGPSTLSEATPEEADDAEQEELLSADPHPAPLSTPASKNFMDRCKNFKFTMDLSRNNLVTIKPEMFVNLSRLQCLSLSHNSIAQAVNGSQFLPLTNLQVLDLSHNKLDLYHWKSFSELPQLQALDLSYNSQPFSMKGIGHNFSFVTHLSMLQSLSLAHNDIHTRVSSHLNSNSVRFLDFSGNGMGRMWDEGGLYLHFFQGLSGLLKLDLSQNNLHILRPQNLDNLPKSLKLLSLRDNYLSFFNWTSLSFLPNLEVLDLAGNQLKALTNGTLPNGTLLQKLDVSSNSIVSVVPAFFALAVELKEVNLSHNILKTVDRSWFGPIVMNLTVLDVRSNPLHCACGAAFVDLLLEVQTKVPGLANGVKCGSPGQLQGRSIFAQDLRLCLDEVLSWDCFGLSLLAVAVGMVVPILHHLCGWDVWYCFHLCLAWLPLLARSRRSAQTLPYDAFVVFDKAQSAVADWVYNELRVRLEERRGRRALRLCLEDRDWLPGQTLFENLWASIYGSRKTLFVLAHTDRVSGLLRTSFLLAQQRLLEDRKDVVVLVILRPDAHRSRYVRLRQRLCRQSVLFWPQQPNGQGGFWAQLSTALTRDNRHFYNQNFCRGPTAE
Kind of assay: Activation of mouse TLR9 expressed in HEK293 assessed as induction of NF-kappaB activity reporter gene assay. It counts as cell-based.

Assay [6] deals with Splenocyte. Briefly: Immunomodulatory activity in C57BL/6 mouse splenocytes bearing TLR7 receptor assessed as IL12 release at 100 ug/ml after 24 hrs by ELISA. The format is functional, cell-based. The method, boiled down:
as §1

The subject of assay [7] is PBMC. Kind of assay: Immunomodulatory activity in human PBMC assessed as induction of TNFalpha at 100 ug/ml after 24 hrs. The format is functional, cell-based. The method, boiled down: as §2

`Nc1ccn([C@@H]2O[C@H](COP(=O)(S)O[C@H]3[C@@H](O)[C@H](n4cnc5c(N)ncnc54)O[C@@H]3CO)[C@@H](OP(=O)(S)OC[C@H]3O[C@@H](n4ccc(=O)[nH]c4=O)[C@H](O)[C@@H]3OP(=O)(S)OC[C@H]3O[C@@H](n4ccc(=O)[nH]c4=O)[C@H](O)[C@@H]3OP(=O)(S)OC[C@H]3O[C@@H](n4ccc5c(=O)[nH]c(N)nc54)[C@H](O)[C@@H]3OP(=O)(S)OC[C@H]3O[C@@H](n4cnc5c(N)ncnc54)[C@H](O)[C@@H]3OP(=O)(S)OC[C@H]3O[C@@H](n4ccc(N)nc4=O)[C@H](O)[C@@H]3OP(=O)(S)OC[C@H]3O[C@@H](n4ccc5c(=O)[nH]c(N)nc54)[C@H](O)[C@@H]3OP(=O)(S)OC[C@H]3O[C@@H](n4cnc5c(N)ncnc54)[C@H](O)[C@@H]3OP(=O)(S)OC[C@H]3O[C@@H](n4ccc(=O)[nH]c4=O)[C@H](O)[C@@H]3OP(=O)(S)OC[C@H]3O[C@@H](n4ccc(=O)[nH]c4=O)[C@H](O)[C@@H]3OP(=O)(S)OCC(O)COP(=O)(S)O[C@H]3[C@@H](O)[C@H](n4ccc(=O)[nH]c4=O)O[C@@H]3COP(=O)(S)O[C@H]3[C@@H](O)[C@H](n4ccc(=O)[nH]c4=O)O[C@@H]3COP(=O)(S)O[C@H]3[C@@H](O)[C@H](n4cnc5c(N)ncnc54)O[C@@H]3COP(=O)(S)O[C@H]3[C@@H](O)[C@H](n4ccc5c(=O)[nH]c(N)nc54)O[C@@H]3COP(=O)(S)O[C@H]3[C@@H](O)[C@H](n4ccc(N)nc4=O)O[C@@H]3COP(=O)(S)O[C@H]3[C@@H](O)[C@H](n4cnc5c(N)ncnc54)O[C@@H]3COP(=O)(S)O[C@H]3[C@@H](O)[C@H](n4ccc5c(=O)[nH]c(N)nc54)O[C@@H]3COP(=O)(S)O[C@H]3[C@@H](O)[C@H](n4ccc(=O)[nH]c4=O)O[C@@H]3COP(=O)(S)O[C@H]3[C@@H](O)[C@H](n4ccc(=O)[nH]c4=O)O[C@@H]3COP(=O)(S)O[C@H]3[C@@H](O)[C@H](n4ccc(N)nc4=O)O[C@@H]3COP(=O)(S)O[C@H]3[C@@H](O)[C@H](n4cnc5c(N)ncnc54)O[C@@H]3CO)[C@H]2O)c(=O)n1` (some centres undefined): the outcome in the assay on Splenocyte [1] and in the assay on Splenocyte [6] was Active. Further, in assay [2], the fold change (FC) turned out to be 2.1. Besides, the Activity with PBMC [3] is 394 pg/mL; in the assay on PBMC [7], 115 pg/mL. For the same compound, the IFN-alpha with PBMC [4] was determined as 233 pg/mL. Further, the outcome in assay [5] was inactive.
Regarding `Nc1ccn([C@@H]2O[C@H](CO)[C@@H](OP(=O)(S)OC[C@H]3O[C@@H](n4ccc(=O)[nH]c4=O)[C@H](O)[C@@H]3OP(=O)(S)OC[C@H]3O[C@@H](n4ccc5c(=O)[nH]c(N)nc54)[C@H](O)[C@@H]3OP(=O)(S)OC[C@H]3O[C@@H](n4cnc5c(N)ncnc54)[C@H](O)[C@@H]3OP(=O)(S)OC[C@H]3O[C@@H](n4ccc(N)nc4=O)[C@H](O)[C@@H]3OP(=O)(S)OC[C@H]3O[C@@H](n4ccc5c(=O)[nH]c(N)nc54)[C@H](O)[C@@H]3OP(=O)(S)OC[C@H]3O[C@@H](n4cnc5c(N)ncnc54)[C@H](O)[C@@H]3OP(=O)(S)OC[C@H]3O[C@@H](n4ccc5c(=O)[nH]c(N)nc54)[C@H](O)[C@@H]3OP(=O)(S)OC[C@H]3O[C@@H](n4ccc(N)nc4=O)[C@H](O)[C@@H]3OP(=O)(S)OC[C@H]3O[C@@H](n4ccc(=O)[nH]c4=O)[C@H](O)[C@@H]3OP(=O)(S)OC[C@H]3O[C@@H](n4ccc(=O)[nH]c4=O)[C@H](O)[C@@H]3OP(=O)(S)OCC(O)COP(=O)(S)O[C@H]3[C@@H](O)[C@H](n4ccc(=O)[nH]c4=O)O[C@@H]3COP(=O)(S)O[C@H]3[C@@H](O)[C@H](n4ccc(=O)[nH]c4=O)O[C@@H]3COP(=O)(S)O[C@H]3[C@@H](O)[C@H](n4ccc(N)nc4=O)O[C@@H]3COP(=O)(S)O[C@H]3[C@@H](O)[C@H](n4ccc5c(=O)[nH]c(N)nc54)O[C@@H]3COP(=O)(S)O[C@H]3[C@@H](O)[C@H](n4cnc5c(N)ncnc54)O[C@@H]3COP(=O)(S)O[C@H]3[C@@H](O)[C@H](n4ccc5c(=O)[nH]c(N)nc54)O[C@@H]3COP(=O)(S)O[C@H]3[C@@H](O)[C@H](n4ccc(N)nc4=O)O[C@@H]3COP(=O)(S)O[C@H]3[C@@H](O)[C@H](n4cnc5c(N)ncnc54)O[C@@H]3COP(=O)(S)O[C@H]3[C@@H](O)[C@H](n4ccc5c(=O)[nH]c(N)nc54)O[C@@H]3COP(=O)(S)O[C@H]3[C@@H](O)[C@H](n4ccc(=O)[nH]c4=O)O[C@@H]3COP(=O)(S)O[C@H]3[C@@H](O)[C@H](n4ccc(N)nc4=O)O[C@@H]3CO)[C@H]2O)c(=O)n1` (some centres undefined), the outcome in the assay on Splenocyte [1] and in the assay on Splenocyte [6] was Active. In addition, the fold change (FC) in assay [2] stood at 0.6. Further, the results for the Activity with PBMC [3] and in the assay with PBMC [7] were 519 pg/mL and 33.4 pg/mL, respectively. For the same compound, the IFN-alpha in the assay with PBMC [4] is 106 pg/mL. In addition, the result in assay [5] was inactive.

Values taken from ChEMBL document CHEMBL1154352, “Toll-like receptor 7 selective synthetic oligoribonucleotide agonists: synthesis and structure-activity relationship studies” (J Med Chem, 2009).
